Assay results: the RNAGym collection of RNA variant scans (doi:10.1126/science.aae0568)
Fewer inactive variants are shown than the library holds.

B1: tRNA (parent)
chain: GUUCCGUUGGCGUAAUGGUAACGCGUCUCCCUCCUAAGGAGAAGACUGCGGGUUCGAGUCCCGUACGGAACG

Variants of: B1
Test: yeast fitness relative to wild type (ratio to wild type); higher = fitter; tRNA-Arg(CCU), competitive growth, 37 C, YPD
Summary of the method: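 Gene amplicons from the start population and from each of six end populations were read by 100-nucleotide paired-end sequencing. Those end populations came from pooled Saccharomyces cerevisiae strains carrying tRNA-Arg(CCU) gene variants at the native locus, competed in YPD at 37°C for 24 hours. Fitness relative to wild type was worked out from changes in genotype frequencies. Genotypes needed ≥ 100 starting reads, and estimates < 0.5 were set to 0.5.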

Variant | yeast fitness
C27U G39C | 0.613
C27U A40C G58A | 0.626
C27U C30U C46U U54G | ≤ 0.5
C27U C55U C60U A70U | ≤ 0.5
C27U C33U | 0.664
C27G C31U C34G A37G G44A | ≤ 0.5
U28A C29G | 0.558
U28A C29A | 0.598
U28A A37C C61G | ≤ 0.5
C27G G41A A57G | 0.746
C27U C55A G58A | ≤ 0.5
U28A C30U C55A | ≤ 0.5
C27U G44A G52A A57C | 0.538
C27G C30U C66U | ≤ 0.5
C27G C60G A65U | 0.641
C27U U54G C55U | ≤ 0.5
C27G U32G A36C C46G | ≤ 0.5
U28A C30U A69C | 0.57
C27U C30G C33G C34G A40U G52C G56C | ≤ 0.5
C27U C55U | 0.773
U28A C31A | 0.687
C27U A45U G50A A69C | ≤ 0.5
C27G G38C | 0.5
U28A C33G A43C A57C G67A A69U | ≤ 0.5

Variant | yeast fitness
C27U G48A C49U | 1.01
C27U A43C A69C | 0.754
U28A C31U C66A | ≤ 0.5
C27U A45C C49U G56A | ≤ 0.5
C27G G50A G56C | ≤ 0.5
C27U A65U | 0.99
C27G G51C | 0.78
C27U C30A C46G | 0.698
C27U G48A C49U G67A | 0.674
C27G G68C | 0.65
C27U C30U C34A C62A | ≤ 0.5
C27G C34G C46U C49U | ≤ 0.5
C27U C33U A36U A43G | ≤ 0.5
C27U G51A U64A A69G | ≤ 0.5
C27U U35G A57C A65C A70U | ≤ 0.5
C27U G38A G51A | ≤ 0.5
C27U C31U G48A | 1
C27U C66A G68C | 0.543
C27U U53A G67A | ≤ 0.5
U28A C34U A57G C66U | ≤ 0.5
C27U G51C C55A C60A | ≤ 0.5
C27G G41A | 1.03
U28A A37C | 0.657
U28A A37G | 0.658

Variant | yeast fitness
C27U C29U A57C | ≤ 0.5
C27G U28C | 0.609
C27G U28G | 0.522
C27U C34G C60A | ≤ 0.5
C27G C34G U54A | 0.6
C27U C46A G50A | 0.73
C27G C60U | ≤ 0.5
C27G C60A | ≤ 0.5
C27G C31G C61A | 0.693
C27U A65G G68A | 0.563
C27U C66U A69U | 0.779
C27G C34U G41C G51A | ≤ 0.5
C27G U47A | 0.702
C27G U59G | 0.641
C27G C34U C49U C66G | ≤ 0.5
C27U C30U A70G | 0.624
C27U A36C A57G | ≤ 0.5
U28A C33A G52A | ≤ 0.5
C27U A45C G67A | 0.666
C27G G38A G48C | 0.538
C27U A37C G56C G63C U64C | ≤ 0.5
C27U G50A | 0.991
C27U G41A U47C | 1.08
U28A A42G C55A C66A | ≤ 0.5

Variant | yeast fitness
C27G G39A C46U | 0.74
C27G C31U A57G | 0.562
C27U U35G A42U | ≤ 0.5
C27U A37G G38C A43C C62G | 0.508
C27U G48C | 0.958
C27G C33G G41A | ≤ 0.5
C27U G56C | 0.595
C27U G56A | 0.998
C27G U47C G50A A57G C60G | 0.636
C27U U53C | 0.617
U28A A42G U64A | ≤ 0.5
C27U U28G A40C C46A C49U A70U | 0.695
C27U U47G G50A | ≤ 0.5
C27G G39A C66G | 0.655
C27U C34U C49G G56C | ≤ 0.5
C27G C30G A40G C49A A65U | ≤ 0.5
C27G G41A C49G G56C | ≤ 0.5
C27U | 0.995
C27U C55A A69U | 0.549
C27U G38C A57U | 0.552
U28A C34U A40U A45U C66U | ≤ 0.5
C27G G39A C66U G67A | ≤ 0.5
C27U A40U | 0.925
C27U A40G | 0.834

Variant | yeast fitness
C27U C33U G38C C62U | ≤ 0.5
C27U C30A A69U | 0.585
U28A A42G C60U | ≤ 0.5
U28A A40U | 0.984
C27U C31U G52A | 0.639
C27U A36C A69U | 0.646
C27G C30U G39C A40U G44C U47A G48A | ≤ 0.5
C27U A45U | 1.02
C27U A45C | 0.947
C27U C49G A69U | 0.542
C27U G67U | 0.854
C27U G67C | 0.771
C27U C33G C34G G44A G50A G52A A65U | ≤ 0.5
U28A C31A G51C | ≤ 0.5
C27U A37G G41A G50C | 0.649
C27G C31G C46A | 0.932
C27G U28A C34U | ≤ 0.5
C27G U35A A45U G67A | 0.612
U28A A40C C46G | ≤ 0.5
C27U U28G A40C A69C | 0.607
C27U U28A U32A C34U A36C | 0.554
C27U C30U A42C G58C | ≤ 0.5
C27U C30U C46G | 0.558
C27U C31A U64G | ≤ 0.5

Variant | yeast fitness
C27G C49U C55G | ≤ 0.5
C27U A37C C60G A65G | ≤ 0.5
C27U C46U A69C | 0.776
U28A C31A A42C A45U G51A A65U | ≤ 0.5
C27U U28G A42U | 0.535
U28A C31A A36C A45G G48C | 0.619
C27U A37G A70C | 0.562
C27U A40U U54C | ≤ 0.5
C27G G41A U64A | 0.681
C27U G51C C55A | ≤ 0.5
C27G U54C A69G | 0.625
C27G U35A | 0.636
U28A A40G A65U C66U | ≤ 0.5
U28A C33U C55G | ≤ 0.5
C27U C31U U35C A36U C55A C66G | 0.777
C27G C31G G38C | 0.504
C27G U32C C62U | 0.62
C27U C46U G48A A69C | 0.696
U28A C29G C33U C34G A42U | 0.536
C27G C29U C49U A70U | ≤ 0.5
C27G C30U U32C G51C | 0.603
C27U A40G C62G G68A | ≤ 0.5
C27U C34A U54C | ≤ 0.5
C27U G38C G67A | ≤ 0.5

Variant | yeast fitness
C27G G48C C49G | 0.503
C27U G58C A70U | 0.876
C27U A42U C62U A65C G67A | ≤ 0.5
U28A A37C C61G G68U | ≤ 0.5
C27G C30G C49U C61A | ≤ 0.5
C27G G50A C60G | 0.778
C27U C31A A45U | 0.747
C27U A45C G48A A57U G68C | 0.562
C27U U28C C62U | 0.625
C27G U35A G52A A57G A69U A70U | ≤ 0.5
C27U G39C C60A | ≤ 0.5
C27G C30G G56U | 0.543
C27U C61A A69U | 0.551
U28A A69C | 0.88
C27U C33G A43U C60G | ≤ 0.5
C27G C33G A57C | ≤ 0.5
C27U C46U G48A G68A | 0.635
C27G G67U | 0.632
C27U A36G A42C C49U | 0.574
C27U C31A U35G C55G | ≤ 0.5
C27U C33U U35C | ≤ 0.5
C27U G38C G39A A43C C60G A65C | ≤ 0.5
U28A C29G C33U C34G C62A A69G | ≤ 0.5
